{
  "source": "paper PMC3983339",
  "about": "(Journal of Medicinal Chemistry, 2014)",
  "key": {"[1]": {"system": "intracellular PRMT1 activity (GFP-ALY methylation) in 293T cells", "test": "GFP-ALY methylation in 293T cells", "type": "cell-based, human", "outline": "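A stable 293T line expressing GFP-ALY, kept in DMEM plus 10% FBS, was exposed to 20 μM test compound for 15 h. Cells were lysed on ice for 30 min in H buffer (150 mM NaCl, 20 mM Tris pH 7.8, 1% NP-40, phosphatase/protease inhibitors, 1 mM DTT) and cleared at 12000g for 20 min. GFP-ALY was pulled down on GFP antibody beads and analysed by SDS–PAGE and ASYM24 Western blot with chemiluminescence detection.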"}, "PRMT1 [2]": {"target": "T1, PRMT1 (Rattus norvegicus, UniProt Q63009)", "T1 sequence (Q63009 whole entry)": "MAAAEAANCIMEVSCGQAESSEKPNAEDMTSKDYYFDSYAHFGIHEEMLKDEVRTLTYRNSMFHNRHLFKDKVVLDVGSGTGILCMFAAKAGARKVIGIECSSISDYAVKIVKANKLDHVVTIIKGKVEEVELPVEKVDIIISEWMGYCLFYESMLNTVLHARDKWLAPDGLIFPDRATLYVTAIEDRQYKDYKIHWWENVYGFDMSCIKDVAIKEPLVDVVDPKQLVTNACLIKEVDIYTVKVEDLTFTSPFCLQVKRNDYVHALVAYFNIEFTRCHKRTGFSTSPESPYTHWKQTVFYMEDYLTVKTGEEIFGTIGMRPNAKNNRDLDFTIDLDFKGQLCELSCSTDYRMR", "test": "competitive fluorescence anisotropy binding assay", "details": "524 nm, 0.2 μM H4-FL, 2.0 μM PRMT1, increasing compound concentration", "outline": "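Recombinant His6-PRMT1 was expressed in E. coli BL21(DE3) and Ni-NTA purified. 0.2 μM fluorescein-H4(1–20) and 2 μM PRMT1 were mixed, then test compound was titrated in until anisotropy levelled off. Excitation was 498 nm and emission 524 nm. Anisotropy from several scans was plotted against inhibitor concentration.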"}, "CMY cells": {"system": "CMY cells", "test": "CellTiter-Glo cell viability, CMY cells", "type": "cell-based", "details": "20 μM, compared with HEL, Jurkat, HL-60", "outline": "(§1)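 Leukemia cell lines were grown in RPMI plus 10% FBS and seeded at 1000–1500 cells per well. Cultures received 20 μM test compound or an equal amount of DMSO. CellTiter-Glo reagent was added at 0, 24, 48 and 72 h after treatment, and luminescence was read. Viability is expressed as viable cells in the treated group as a percentage of the DMSO control.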"}, "PRMT1 [3]": {"target": "T1, PRMT1", "test": "steady-state kinetic analysis of PRMT1 inhibition", "type": "biochemical", "details": "for Ki: Kis"}, "leukemia cell lines": {"system": "leukemia cell lines", "test": "CellTiter-Glo cell viability, panel of leukemia cell lines", "type": "cell-based", "details": "10 different leukemia cell lines, 20 μM, 3 consecutive days"}, "MOLM-13 cells": {"system": "MOLM-13 cells", "test": "CellTiter-Glo cell viability, MOLM-13 cells", "type": "cell-based", "details": "20 μM, compared with HEL, Jurkat, HL-60", "outline": "as §1"}, "HEL cells": {"system": "HEL cells", "test": "CellTiter-Glo cell viability, HEL cells", "type": "cell-based", "details": "HEL cells (JAK2V617F), 20 μM, 3 days", "outline": "as §1"}, "PRMT1 [4]": {"target": "T1, PRMT1", "test": "radiometric P81 filter binding assay, PRMT1", "type": "biochemical", "details": "for inhibition at 20 µM: read-out: inhibition of PRMT1"}, "CHRF-288-11 cells": {"system": "CHRF-288-11 cells", "test": "CellTiter-Glo cell viability, CHRF-288-11 cells", "type": "cell-based", "details": "20 μM, compared with HEL, Jurkat, HL-60", "outline": "as §1"}, "PRMT5": {"target": "PRMT5 (Homo sapiens, UniProt O14744)", "sequence (O14744 whole entry, species assumed)": "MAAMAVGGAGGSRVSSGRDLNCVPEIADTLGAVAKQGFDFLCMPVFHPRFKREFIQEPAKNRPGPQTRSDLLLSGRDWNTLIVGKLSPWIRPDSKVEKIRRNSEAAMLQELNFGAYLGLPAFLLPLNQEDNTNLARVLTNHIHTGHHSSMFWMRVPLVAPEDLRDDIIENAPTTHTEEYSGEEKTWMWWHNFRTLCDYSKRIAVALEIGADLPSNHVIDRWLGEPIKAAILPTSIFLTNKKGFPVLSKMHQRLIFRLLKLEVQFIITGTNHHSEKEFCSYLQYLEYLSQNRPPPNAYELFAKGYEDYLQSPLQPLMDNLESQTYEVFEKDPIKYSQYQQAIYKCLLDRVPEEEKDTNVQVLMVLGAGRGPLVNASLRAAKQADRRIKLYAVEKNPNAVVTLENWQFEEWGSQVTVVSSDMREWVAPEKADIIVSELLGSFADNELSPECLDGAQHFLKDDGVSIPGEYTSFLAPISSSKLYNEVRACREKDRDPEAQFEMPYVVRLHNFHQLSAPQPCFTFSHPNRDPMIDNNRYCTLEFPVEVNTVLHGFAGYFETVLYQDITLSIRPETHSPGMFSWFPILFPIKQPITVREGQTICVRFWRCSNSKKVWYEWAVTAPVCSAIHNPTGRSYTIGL", "sequence (Q9BQA1 whole entry partner, species assumed)": "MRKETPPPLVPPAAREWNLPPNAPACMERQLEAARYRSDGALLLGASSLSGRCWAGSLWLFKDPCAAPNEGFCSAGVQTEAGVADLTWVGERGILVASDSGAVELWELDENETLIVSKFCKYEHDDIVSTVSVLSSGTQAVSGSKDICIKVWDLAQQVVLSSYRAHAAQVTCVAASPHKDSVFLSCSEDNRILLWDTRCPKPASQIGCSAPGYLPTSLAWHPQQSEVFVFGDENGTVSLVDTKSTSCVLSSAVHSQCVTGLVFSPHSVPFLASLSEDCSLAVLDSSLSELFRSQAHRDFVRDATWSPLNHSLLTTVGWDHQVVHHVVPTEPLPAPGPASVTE", "test": "radiometric P81 filter binding assay, PRMT5", "type": "biochemical", "details": "initial screening at 20 μM compound", "outline": "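HA-PRMT5 was co-expressed with WDR77 in HEK293T cells and purified on HA-peptide agarose by peptide elution. Reactions at 30 °C used 50 mM HEPES pH 8.0, 50 mM NaCl, 1 mM EDTA, 0.5 mM DTT, with 0.5 μM [3H]SAM and 1 μM H4(1–20) peptide. Test compound at 20 μM was preincubated with enzyme and [3H]SAM for 5 min at room temperature, then peptide was added to start the reaction. Mixtures were spotted on P81 paper, washed with 50 mM NaHCO3 pH 9.0, and counted by scintillation. Controls lacked inhibitor, or both peptide and inhibitor.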"}, "[5]": {"details": "varied H4-20, [3H]AdoMet fixed at 3 μM"}},
  "data": [
    {"molecule": "N=C(N)c1ccc(-c2ccc(-c3ccc(C(=N)N)cc3)o2)cc1", "note": "[Compound 1, 2,5-bis(4-amidinophenyl)furan]", "values": [
      {"measurement": "level of methylated GFP-ALY protein", "setting": "[1]; 293T cells, 20 μM, 15 h, ASYM24 antibody", "value": "significantly reduced"},
      {"measurement": "cell membrane permeability", "setting": "[1]; inferred from inhibition of cellular PRMT1 activity in 293T cells", "value": "permeable to cell membrane"},
      {"measurement": "fluorescence anisotropy plateau of H4-FL and PRMT1 mixture", "setting": "PRMT1 [2]", "value": "about 0.055"},
      {"measurement": "sensitivity of cell growth versus other cell lines", "setting": "CMY cells", "value": "more sensitive"},
      {"measurement": "Ki", "setting": "PRMT1 [3]; [5]", "value": 2.6, "unit": "µM"},
      {"measurement": "Ki", "setting": "PRMT1 [3]; varied [3H]SAM, H4-20 fixed at 15 μM", "value": 16, "unit": "µM"},
      {"measurement": "Kis smaller than Kii", "setting": "PRMT1 [3]; varied H4-20", "value": "about 14 fold"},
      {"measurement": "Kii", "setting": "PRMT1 [3]; [5]", "value": 38, "unit": "µM"},
      {"measurement": "cell growth", "setting": "leukemia cell lines", "value": "inhibited cell growth for most of the leukemia cell lines"},
      {"measurement": "sensitivity of cell growth versus other cell lines", "setting": "MOLM-13 cells", "value": "more sensitive"},
      {"measurement": "cell growth", "setting": "HEL cells", "value": "except HEL cells"},
      {"measurement": "inhibition at 20 µM", "setting": "PRMT1 [4]", "value": "> 75", "unit": "%"},
      {"measurement": "sensitivity of cell growth versus other cell lines", "setting": "CHRF-288-11 cells", "value": "more sensitive"}
    ]},
    {"molecule": "N=C(N)c1ccc(-c2ccc(-c3ccc(OCCCCCCCCOc4ccc(-c5ccc(-c6ccc(C(=N)N)cc6)o5)cc4)cc3)o2)cc1", "note": "[Compound 2]", "values": [
      {"measurement": "inhibition at 20 µM", "setting": "PRMT1 [4]", "value": "> 85", "unit": "%"}
    ]},
    {"molecule": "N=C(N)c1ccc(-c2ccc(-c3ccc(C(=N)N)c(F)c3)o2)cc1F", "note": "[Compound 21]", "values": [
      {"measurement": "inhibition of PRMT5", "setting": "PRMT5", "value": "very weak activity"},
      {"measurement": "inhibition of PRMT1", "setting": "PRMT1 [4]; initial screening at 20 μM compound", "value": "very weak activity"}
    ]}
  ]
}
